# Numbered stars: 1 amine (or outer) side, 2 acyl side, 3 side chain; on linkers, the order of the positions; unused ones are H or OH. Bridge positions count the residues as written; N and C are the ends. Square brackets hold non-standard residues; d marks the D form. Peptide text beside a SMILES is read from it. X1 = O=C([C@H](CC1C=Nc2ccccc21)N[*:1])[*:2]; Nle = CCCC[C@H](N)C(=O)O; Nva = CCC[C@H](N)C(=O)O; Abu = CC[C@H](N)C(=O)O
# Molecular target: Neuronal acetylcholine receptor; alpha3/beta4 (Rattus norvegicus) (UniProt P04757+P12392)
# Assay: Antagonist activity at rat alpha3beta4 nAChR expressed in HEK293 cells assessed as inhibition of epibatadine-induced effect at 10 uM after 30 mins by fluorescent membrane potential assay relative to mecamylamine
# Type: cell-based
# How it was run: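 Rat α3β4 nAChR stably expressed in HEK293 cells; crude, SPE-desalted individual peptides tested at 10 μM in HBSS with membrane potential blue dye, 30 min at 37 °C. Fluorescence change read after epibatidine (0.1 μM). Percent inhibition set against 10 μM mecamylamine taken as 100%.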
row,SMILES,inhibition
1,CCCC[C@@H]1NC(=O)[C@H](CO)NC(=O)[C@@H]2CSSC[C@@H](C(=O)O)NC(=O)[C@H](Cc3ccc(O)cc3)NC(=O)[C@H](CCC)NC(=O)[C@H](CC)NC(=O)[C@H]([C@H](C)CC)NC(=O)[C@H](CSSC[C@H](NC(=O)CN)C(=O)N2)NC(=O)[C@H](CC)NC(=O)[C@@H]2CCCN2C1=O,59.4%
2,"CCCC[C@@H]1NC(=O)[C@H](Cc2c[nH]c3ccccc23)NC(=O)[C@H](Cc2ccccc2)NC(=O)[C@@H]2CSSC[C@H](NC(=O)CN)C(=O)N[C@@H](CSSC[C@@H](C(=O)O)NC(=O)[C@@H]3CCCN3C1=O)C(=O)N[C@@H](CO)C(=O)N[C@@H](CCCC)C(=O)N1CCC[C@H]1C(=O)N1CCC[C@H]1C(=O)N2 (H-GCCS[Nle]PPCFW[Nle]PC-OH; disulfide 2-8, 3-13)",14.2%
3,"CCCC[C@@H]1NC(=O)[C@H](CC)NC(=O)[C@H](Cc2ccccc2)NC(=O)[C@@H]2CSSC[C@H](NC(=O)CN)C(=O)N[C@@H](CSSC[C@@H](C(=O)O)NC(=O)[C@@H]3CCCN3C1=O)C(=O)N[C@@H](CO)C(=O)N[C@@H](CCCC)C(=O)N1CCC[C@H]1C(=O)N1CCC[C@H]1C(=O)N2 (H-GCCS[Nle]PPCF[Abu][Nle]PC-OH; disulfide 2-8, 3-13)",54.6%
4,CCCC[C@@H]1NC(=O)[C@H](CC)NC(=O)[C@H]([C@H](C)CC)NC(=O)[C@@H]2CSSC[C@H](NC(=O)CN)C(=O)N[C@@H](CSSC[C@@H](C(=O)O)NC(=O)[C@H](Cc3ccc(O)cc3)NC1=O)C(=O)N[C@@H](CO)C(=O)N[C@@H](CCCC)C(=O)N1CCC[C@H]1C(=O)N[C@@H](CC)C(=O)N2,72.6%
5,CCCC[C@@H]1NC(=O)[C@H](CC)NC(=O)[C@H]([C@H](C)CC)NC(=O)[C@@H]2CSSC[C@H](NC(=O)CN)C(=O)N[C@@H](CSSC[C@@H](C(=O)O)NC(=O)[C@@H]3CCCN3C1=O)C(=O)N[C@@H](CO)C(=O)N[C@@H](Cc1cnc[nH]1)C(=O)N1CCC[C@H]1C(=O)N[C@@H](CC)C(=O)N2,36.2%
6,CCCC[C@@H]1NC(=O)[C@H](CC)NC(=O)[C@H]([C@H](C)CC)NC(=O)[C@@H]2CSSC[C@H](NC(=O)CN)C(=O)N[C@@H](CSSC[C@@H](C(=O)O)NC(=O)[C@H](Cc3ccc(O)cc3)NC1=O)C(=O)N[C@@H](CO)C(=O)N[C@@H](CCCC)C(=O)N1CCC[C@H]1C(=O)N1CCC[C@H]1C(=O)N2,63.8%
7,CCCC[C@@H]1NC(=O)[C@H](CO)NC(=O)[C@@H]2CSSC[C@@H](C(=O)O)NC(=O)[C@H](Cc3ccc(O)cc3)NC(=O)[C@H](CCC)NC(=O)[C@H](Cc3c[nH]c4ccccc34)NC(=O)[C@H]([C@H](C)CC)NC(=O)[C@H](CSSC[C@H](NC(=O)CN)C(=O)N2)NC(=O)[C@@H]2CCCN2C(=O)[C@@H]2CCCN2C1=O,58.3%
8,CCCC[C@@H]1NC(=O)[C@H](CO)NC(=O)[C@@H]2CSSC[C@@H](C(=O)O)NC(=O)[C@H](Cc3ccc(O)cc3)NC(=O)[C@H](CCC)NC(=O)[C@H](CC)NC(=O)[C@H]([C@H](C)CC)NC(=O)[C@H](CSSC[C@H](NC(=O)CN)C(=O)N2)NC(=O)[C@@H]2CCCN2C(=O)[C@@H]2CCCN2C1=O,50.9%
9,CCCC[C@@H]1NC(=O)[C@H](Cc2c[nH]c3ccccc23)NC(=O)[C@H]([C@H](C)CC)NC(=O)[C@@H]2CSSC[C@H](NC(=O)CN)C(=O)N[C@@H](CSSC[C@@H](C(=O)O)NC(=O)[C@H](Cc3ccc(O)cc3)NC1=O)C(=O)N[C@@H](CO)C(=O)N[C@@H](Cc1cnc[nH]1)C(=O)N1CCC[C@H]1C(=O)N[C@@H](CC)C(=O)N2,55.7%
10,"CCCC[C@@H]1NC(=O)[C@H](CC)NC(=O)[C@H](Cc2ccccc2)NC(=O)[C@@H]2CSSC[C@H](NC(=O)CN)C(=O)N[C@@H](CSSC[C@@H](C(=O)O)NC(=O)[C@@H]3CCCN3C1=O)C(=O)N[C@@H](CO)C(=O)N[C@@H](Cc1cnc[nH]1)C(=O)N1CCC[C@H]1C(=O)N[C@@H](CC)C(=O)N2 (H-GCCSHP[Abu]CF[Abu][Nle]PC-OH; disulfide 2-8, 3-13)",35.5%
11,"CCC[C@@H]1NC(=O)[C@H](Cc2c[nH]c3ccccc23)NC(=O)[C@H](Cc2ccccc2)NC(=O)[C@@H]2CSSC[C@H](NC(=O)CN)C(=O)N[C@@H](CSSC[C@@H](C(=O)O)NC(=O)[C@@H]3CCCN3C1=O)C(=O)N[C@@H](CO)C(=O)N[C@@H](Cc1cnc[nH]1)C(=O)N1CCC[C@H]1C(=O)N[C@@H](CC)C(=O)N2 (H-GCCSHP[Abu]CFW[Nva]PC-OH; disulfide 2-8, 3-13)",36.2%
12,CCC[C@@H]1NC(=O)[C@H](Cc2c[nH]c3ccccc23)NC(=O)[C@H]([C@H](C)CC)NC(=O)[C@@H]2CSSC[C@H](NC(=O)CN)C(=O)N[C@@H](CSSC[C@@H](C(=O)O)NC(=O)[C@@H]3CCCN3C1=O)C(=O)N[C@@H](CO)C(=O)N[C@@H](Cc1cnc[nH]1)C(=O)N1CCC[C@H]1C(=O)N[C@@H](CC)C(=O)N2,38.7%
13,"CCCC[C@@H]1NC(=O)[C@H](CC)NC(=O)[C@H](Cc2ccccc2)NC(=O)[C@@H]2CSSC[C@H](NC(=O)CN)C(=O)N[C@@H](CSSC[C@@H](C(=O)O)NC(=O)[C@@H]3CCCN3C1=O)C(=O)N[C@@H](CO)C(=O)N[C@@H](CCCC)C(=O)N1CCC[C@H]1C(=O)N[C@@H](CC)C(=O)N2 (H-GCCS[Nle]P[Abu]CF[Abu][Nle]PC-OH; disulfide 2-8, 3-13)",36.6%
14,CCCC[C@@H]1NC(=O)[C@H](CC2C=Nc3ccccc32)NC(=O)[C@H]([C@H](C)CC)NC(=O)[C@@H]2CSSC[C@H](NC(=O)CN)C(=O)N[C@@H](CSSC[C@@H](C(=O)O)NC(=O)[C@@H]3CCCN3C1=O)C(=O)N[C@@H](CO)C(=O)N[C@@H](CCCC)C(=O)N1CCC[C@H]1C(=O)N[C@@H](CC)C(=O)N2 (stereo not given in full),51.4%
15,"CCCC[C@@H]1NC(=O)[C@H](CO)NC(=O)[C@@H]2CSSC[C@@H](C(=O)O)NC(=O)[C@H](Cc3ccc(O)cc3)NC(=O)[C@H](CCC)NC(=O)[C@H](Cc3c[nH]c4ccccc34)NC(=O)[C@H](Cc3ccccc3)NC(=O)[C@H](CSSC[C@H](NC(=O)CN)C(=O)N2)NC(=O)[C@H](CC)NC(=O)[C@@H]2CCCN2C1=O (H-GCCS[Nle]P[Abu]CFW[Nva]YC-OH; disulfide 2-8, 3-13)",67.9%
16,"CCCC[C@@H]1NC(=O)[C@H](CO)NC(=O)[C@@H]2CSSC[C@@H](C(=O)O)NC(=O)[C@H](Cc3ccc(O)cc3)NC(=O)[C@H](CCC)NC(=O)[C@H](Cc3c[nH]c4ccccc34)NC(=O)[C@H](Cc3ccccc3)NC(=O)[C@H](CSSC[C@H](NC(=O)CN)C(=O)N2)NC(=O)[C@@H]2CCCN2C(=O)[C@@H]2CCCN2C1=O (H-GCCS[Nle]PPCFW[Nva]YC-OH; disulfide 2-8, 3-13)",61.6%
17,CCCC[C@@H]1NC(=O)[C@H](Cc2c[nH]c3ccccc23)NC(=O)[C@H]([C@H](C)CC)NC(=O)[C@@H]2CSSC[C@H](NC(=O)CN)C(=O)N[C@@H](CSSC[C@@H](C(=O)O)NC(=O)[C@H](Cc3ccc(O)cc3)NC1=O)C(=O)N[C@@H](CO)C(=O)N[C@@H](Cc1cnc[nH]1)C(=O)N1CCC[C@H]1C(=O)N1CCC[C@H]1C(=O)N2,43.9%
18,CCC[C@@H]1NC(=O)[C@H](CC)NC(=O)[C@H]([C@H](C)CC)NC(=O)[C@@H]2CSSC[C@H](NC(=O)CN)C(=O)N[C@@H](CSSC[C@@H](C(=O)O)NC(=O)[C@@H]3CCCN3C1=O)C(=O)N[C@@H](CO)C(=O)N[C@@H](Cc1cnc[nH]1)C(=O)N1CCC[C@H]1C(=O)N[C@@H](CC)C(=O)N2,41.2%
19,"CCCC[C@@H]1NC(=O)[C@H](Cc2c[nH]c3ccccc23)NC(=O)[C@H](Cc2ccccc2)NC(=O)[C@@H]2CSSC[C@H](NC(=O)CN)C(=O)N[C@@H](CSSC[C@@H](C(=O)O)NC(=O)[C@H](Cc3ccc(O)cc3)NC1=O)C(=O)N[C@@H](CO)C(=O)N[C@@H](Cc1cnc[nH]1)C(=O)N1CCC[C@H]1C(=O)N1CCC[C@H]1C(=O)N2 (H-GCCSHPPCFW[Nle]YC-OH; disulfide 2-8, 3-13)",44%
20,CCC[C@@H]1NC(=O)[C@H](Cc2c[nH]c3ccccc23)NC(=O)[C@H]([C@H](C)CC)NC(=O)[C@@H]2CSSC[C@H](NC(=O)CN)C(=O)N[C@@H](CSSC[C@@H](C(=O)O)NC(=O)[C@H](Cc3ccc(O)cc3)NC1=O)C(=O)N[C@@H](CO)C(=O)N[C@@H](Cc1cnc[nH]1)C(=O)N1CCC[C@H]1C(=O)N1CCC[C@H]1C(=O)N2,56.5%
21,CCCC[C@@H]1NC(=O)[C@H](CO)NC(=O)[C@@H]2CSSC[C@@H](C(=O)O)NC(=O)[C@@H]3CCCN3C(=O)[C@H](CCC)NC(=O)[C@H](Cc3c[nH]c4ccccc34)NC(=O)[C@H]([C@H](C)CC)NC(=O)[C@H](CSSC[C@H](NC(=O)CN)C(=O)N2)NC(=O)[C@@H]2CCCN2C(=O)[C@@H]2CCCN2C1=O,38.9%
22,CCCC[C@@H]1NC(=O)[C@H](Cc2c[nH]c3ccccc23)NC(=O)[C@H]([C@H](C)CC)NC(=O)[C@@H]2CSSC[C@H](NC(=O)CN)C(=O)N[C@@H](CSSC[C@@H](C(=O)O)NC(=O)[C@H](Cc3ccc(O)cc3)NC1=O)C(=O)N[C@@H](CO)C(=O)N[C@@H](CCCC)C(=O)N1CCC[C@H]1C(=O)N[C@@H](CC)C(=O)N2,68.6%
23,CCC[C@@H]1NC(=O)[C@H](CC)NC(=O)[C@H]([C@H](C)CC)NC(=O)[C@@H]2CSSC[C@H](NC(=O)CN)C(=O)N[C@@H](CSSC[C@@H](C(=O)O)NC(=O)[C@@H]3CCCN3C1=O)C(=O)N[C@@H](CO)C(=O)N[C@@H](Cc1cnc[nH]1)C(=O)N1CCC[C@H]1C(=O)N1CCC[C@H]1C(=O)N2,45.1%
24,"CCCC[C@@H]1NC(=O)[C@H](CC2C=Nc3ccccc32)NC(=O)[C@H](Cc2ccccc2)NC(=O)[C@@H]2CSSC[C@H](NC(=O)CN)C(=O)N[C@@H](CSSC[C@@H](C(=O)O)NC(=O)[C@@H]3CCCN3C1=O)C(=O)N[C@@H](CO)C(=O)N[C@@H](Cc1cnc[nH]1)C(=O)N1CCC[C@H]1C(=O)N[C@@H](CC)C(=O)N2 (stereo not given in full) (H-GCCSHP[Abu]CF[X1][Nle]PC-OH; disulfide 2-8, 3-13)",22.3%
25,CCC[C@@H]1NC(=O)[C@H](Cc2c[nH]c3ccccc23)NC(=O)[C@H]([C@H](C)CC)NC(=O)[C@@H]2CSSC[C@H](NC(=O)CN)C(=O)N[C@@H](CSSC[C@@H](C(=O)O)NC(=O)[C@@H]3CCCN3C1=O)C(=O)N[C@@H](CO)C(=O)N[C@@H](Cc1cnc[nH]1)C(=O)N1CCC[C@H]1C(=O)N1CCC[C@H]1C(=O)N2,44.8%

# Source: ChEMBL document CHEMBL3232963, “Discovery of a potent and selective α3β4 nicotinic acetylcholine receptor antagonist from an α-conotoxin synthetic combinatorial library” (J Med Chem, 2014)
